Measurements from article PMC9064050 (RSC Advances, 2019).
Converted amounts (≈) assume the structure as drawn.

How the values were obtained:
[1] = DPPH radical scavenging assay; conditions: for % Inhibition, DPPH: 240 µM, 517 nm
Method in brief: (§1)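 Absorbance read at 517 nm (DPPH), 230 nm (hydroxyl), 590 nm (superoxide), 546 nm (nitric oxide) and 700 nm (FRAP). FRAP measures the rise in absorbance from Fe3+→Fe2+ reduction with ferricyanide. IC50 taken from % inhibition vs concentration plots.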

[2] = Hydroxyl radical scavenging assay; conditions: for % Inhibition, hydroxyl radical: 240 µM, 230 nm
Method in brief: as §1

[3] = Superoxide scavenging assay; conditions: for % Inhibition, superoxide: 240 µM, 590 nm
Method in brief: as §1

[4] = Nitric oxide scavenging assay; conditions: for % Inhibition, nitric oxide: 240 µM, 546 nm
Method in brief: as §1

[5] = Ferric reducing antioxidant power; conditions: for % Inhibition, ferric reducing power: 240 µM, 700 nm
Method in brief: as §1

Aspergillus niger = assay: Kirby–Bauer agar disc diffusion; assay type: cell-based; conditions: for inhibition%: eqn (20)
Method in brief: (§2)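 Kirby–Bauer disc diffusion on Mueller–Hinton agar (pH 7.2, autoclaved 121 °C for 15 min, ~4 mm deep, held 2–8 °C for 24 h). Plates spread with 24 h cultures. 6 mm discs loaded with 20 μL of 100 μM test compound. Bacteria incubated at 37 °C for 48 h; fungi at 22 °C for 7 days. Clear-zone diameter measured by ruler; % inhibition by eqn (20) against 6 mm control.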

Candida albicans = assay: Kirby–Bauer agar disc diffusion; assay type: cell-based; conditions: for inhibition%: eqn (20)
Method in brief: as §2

Mucor indicus = assay: Kirby–Bauer agar disc diffusion; assay type: cell-based; conditions: for inhibition%: eqn (20)
Method in brief: as §2

CT-DNA [6] = assay: Nuclease activity by gel electrophoresis in presence of H2O2; assay type: biochemical; conditions: CT-DNA + H2O2, agarose gel
Method in brief: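 Chemical nuclease assay: CT-DNA with test compound plus H2O2 in Tris–HCl buffer, pH 7.2. Products run on agar gel electrophoresis and imaged under a UV transilluminator. Band migration compared with a DNA + H2O2 control.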

CT-DNA [7] = assay: DNA binding by electronic absorption titration; conditions: Wolfe–Shimmer method; 298 K, pH 7.2
Method in brief: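 UV-Vis titration at a fixed complex concentration of 100 μM in 5 mM Tris–HCl/50 mM NaCl, pH 7.2, 25 °C. CT-DNA varied 0–150 μM, with [DNA] expressed in base pairs. Kb (Wolfe–Shimmer) taken as the slope-to-intercept ratio of [DNA]/(εa−εf) vs [DNA].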

[8] = molecular target: bovine serum albumin (BSA) (Bos taurus, UniProt P02769); assay: BSA binding assay by absorption titration
Chain of bovine serum albumin (BSA) (P02769 25-607): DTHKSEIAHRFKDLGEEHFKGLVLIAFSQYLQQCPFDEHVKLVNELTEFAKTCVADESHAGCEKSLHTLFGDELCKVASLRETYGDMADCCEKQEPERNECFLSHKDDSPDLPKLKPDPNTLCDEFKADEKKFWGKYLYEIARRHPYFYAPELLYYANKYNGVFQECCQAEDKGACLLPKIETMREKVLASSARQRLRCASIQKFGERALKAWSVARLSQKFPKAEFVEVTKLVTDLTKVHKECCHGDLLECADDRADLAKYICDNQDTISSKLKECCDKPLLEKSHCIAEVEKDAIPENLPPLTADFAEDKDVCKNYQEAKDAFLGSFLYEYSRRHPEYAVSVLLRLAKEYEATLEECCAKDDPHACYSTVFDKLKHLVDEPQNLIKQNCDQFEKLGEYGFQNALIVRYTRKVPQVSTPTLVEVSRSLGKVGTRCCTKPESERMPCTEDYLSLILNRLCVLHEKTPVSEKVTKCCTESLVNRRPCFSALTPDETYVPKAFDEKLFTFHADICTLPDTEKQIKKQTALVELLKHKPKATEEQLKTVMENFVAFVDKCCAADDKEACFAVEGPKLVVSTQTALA

CT-DNA [9] = assay: DNA thermal denaturation by absorption; assay type: binding
EB–DNA = assay: Competitive binding
Method in brief: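 EB displacement fluorescence titration: CT-DNA 100 μM with EB in 50 mM Tris–HCl/1 mM NaCl buffer (pH 7.2), test compound 0–120 μM. Emission at 610 nm. KSV and Kq from Stern–Volmer (τ0 = 10^−8 s); Kass and n from log(F0−F)/F vs log[Q]; KLB from 1/(F0−F) vs 1/[Q]; KSC and n from Scatchard. Kapp from KEB[EB] = Kapp[compound] at 50% EB-fluorescence loss (KEB = 10^7 M−1, EB 50 μM).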

Escherichia coli = assay: Kirby–Bauer agar disc diffusion; assay type: cell-based; conditions: for inhibition%: from zone diameter, eqn (20)
Method in brief: as §2

[10] = system: Salmonella enteric serovar typhi; assay: Kirby–Bauer agar disc diffusion; assay type: cell-based; conditions: for inhibition%: eqn (20)
Method in brief: as §2

[11] = system: Chromobacterium violaceum; assay: Kirby–Bauer agar disc diffusion; assay type: cell-based; conditions: for inhibition%: eqn (20)
Method in brief: as §2

Pseudomonas aeruginosa = assay: Kirby–Bauer agar disc diffusion; assay type: cell-based; conditions: for inhibition%: eqn (20)
Method in brief: as §2

Shigella flexneri = assay: Kirby–Bauer agar disc diffusion; assay type: cell-based; conditions: for inhibition%: eqn (20)
Method in brief: as §2

Staphylococcus aureus = assay: Kirby–Bauer agar disc diffusion; assay type: cell-based; conditions: for inhibition%: eqn (20)
Method in brief: as §2

Bacillus cereus = assay: Kirby–Bauer agar disc diffusion; assay type: cell-based; conditions: for inhibition%: eqn (20)
Method in brief: as §2

human lung cancer (A549) = assay: In vitro anticancer MTT assay; assay type: cell-based; conditions: 50% cell death following 72 h exposure
Method in brief: (§3)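 MTT viability: cells seeded at 1 × 10^5 per well and incubated 24 h at 37 °C, 5% CO2. Treated with test compound at 10–100 μg mL−1 (from DMSO). Medium removed, wells PBS-washed, RPMI-1640 plus MTT (5 mg mL−1 solution) added for 4 h at 37 °C. Formazan dissolved in DMSO, read at 570 nm. Triplicate wells; IC50 from % viability; cisplatin as reference.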

liver cancer (HepG2) = assay: In vitro anticancer MTT assay; assay type: cell-based, human; conditions: 50% cell death following 72 h exposure
Method in brief: as §3

breast (MCF-7) = assay: In vitro anticancer MTT assay; assay type: cell-based, human; conditions: 50% cell death following 72 h exposure
Method in brief: as §3

[12] = system: normal human dermal fibroblast (NHDF); assay: MTT assay on normal cells; assay type: cell-based; conditions: normal cell line; 50% cell death following 72 h exposure
Method in brief: as §3

[13] = B = (−)Salmonella enteric serovar typhi
[14] = C = (−)Chromobacterium violaceum

Compound: O=C1O[C@H]([C@@H](O)CO)C(O)=C1O [Ascorbic acid, ascorbic acid]
- % Inhibition, DPPH [1]: 82.75%
- IC50 ([1]; read-out: IC50, DPPH): 80 µM
- % Inhibition, hydroxyl radical [2]: 78.83%
- IC50 ([2]; read-out: IC50, hydroxyl radical): 160 µM
- % Inhibition, superoxide [3]: 84.85%
- IC50 ([3]; read-out: IC50, superoxide): 120 µM
- % Inhibition, nitric oxide [4]: 72.73%
- IC50 ([4]; read-out: IC50, nitric oxide): 200 µM
- % Inhibition, ferric reducing power [5]: 88.67%
- IC50 ([5]; read-out: IC50, ferric reducing power): 160 µM

Compound: C[C@@H]1[C@H](O)[C@@H](C)/C=C/C=C/C=C/C=C/C=C/C=C/C=C/[C@H](O[C@@H]2O[C@H](C)[C@@H](O)[C@H](N)[C@@H]2O)C[C@@H]2O[C@](O)(C[C@@H](O)C[C@@H](O)[C@H](O)CC[C@@H](O)C[C@@H](O)CC(=O)O[C@H]1C)C[C@H](O)[C@H]2C(=O)O [Amphotericin B, amphotericin B]
- zone of inhibition at 100 µM (Aspergillus niger; Aspergillus niger, read-out: diameter of clear zone inhibition): 15 mm
- inhibition% (Aspergillus niger; H = Aspergillus niger): 60%
- zone of inhibition at 100 µM (Candida albicans; Candida albicans, read-out: diameter of clear zone inhibition): 17 mm
- inhibition% (Candida albicans; I = Candida albicans): 65%
- inhibition% (Mucor indicus; J = Mucor indicus): 65%
- zone of inhibition at 100 µM (Mucor indicus; Mucor indicus, read-out: diameter of clear zone inhibition): 17 mm

Compound: Oc1ccc(Br)cc1C=NCCN1CCOCC1 [HL, 2-(-(2-morpholinoethylimino)methyl)-4-bromophenol]
- DNA cleavage efficacy (CT-DNA [6]): inactive
- Kb, WS method (intrinsic DNA binding constant) (CT-DNA [7]): 10000 M⁻¹
- Chromism (%H), hyperchromism ([8]; BSA absorption, pH 7.2, 25 °C): 34.27%
- Δλ (nm), bound vs free ([8]; blue-shift of BSA band, pH 7.2, 25 °C): 02 nm
- Gibb's free energy change ([8]; from Kapp): -23.41 kJ/mol
- Binding constant Kr at 298 K (CT-DNA [9]): 10038 M⁻¹
- KLB (Lineweaver–Burk binding constant) (EB–DNA): 1498 M⁻¹
- KSV (Stern–Volmer binding constant), Method-I (EB–DNA): 4658 M⁻¹
- Kass (association binding constant), Stern–Volmer Method-II (EB–DNA): 1924 M⁻¹
- Apparent binding constant Kapp (EB–DNA; KEB[EB] = Kapp[compound], 50% reduction of EB fluorescence): 269932 M⁻¹
- KSC (Scatchard binding constant) (EB–DNA; Scatchard analysis): 10942 M⁻¹
- % Inhibition, DPPH [1]: 50.64%
- % Inhibition, hydroxyl radical [2]: 51.78%
- % Inhibition, superoxide [3]: 50.62%
- % Inhibition, nitric oxide [4]: 50.20%
- % Inhibition, ferric reducing power [5]: 54.29%
- diameter of clear zone inhibition (Escherichia coli; A = (−) Escherichia coli, 20 μL of 100 μM per disc, control (DMSO) = 6 mm): 14 mm
- inhibition% (Escherichia coli; A = (−) Escherichia coli): 57%
- diameter of clear zone inhibition ([10]; B = (−)Salmonella enteric serovar typhi, 20 μL of 100 μM per disc, control 6 mm): 12 mm
- inhibition% [10, 13]: 50%
- diameter of clear zone inhibition ([11]; C = (−)Chromobacterium violaceum, 20 μL of 100 μM per disc, control 6 mm): 12 mm
- inhibition% [11, 14]: 50%
- diameter of clear zone inhibition (Pseudomonas aeruginosa; D = (−)Pseudomonas aeruginosa, 20 μL of 100 μM per disc, control 6 mm): 12 mm
- inhibition% (Pseudomonas aeruginosa; D = (−)Pseudomonas aeruginosa): 50%
- diameter of clear zone inhibition (Shigella flexneri; E = (−)Shigella flexneri, 20 μL of 100 μM per disc, control 6 mm): 17 mm
- inhibition% (Shigella flexneri; E = (−)Shigella flexneri): 65%
- diameter of clear zone inhibition (Staphylococcus aureus; F = (+)Staphylococcus aureus, 20 μL of 100 μM per disc, control 6 mm): 10 mm
- inhibition% (Staphylococcus aureus; F = (+)Staphylococcus aureus): 40%
- diameter of clear zone inhibition (Bacillus cereus; G = (+)Bacillus cereus, 20 μL of 100 μM per disc, control 6 mm): 10 mm
- inhibition% (Bacillus cereus; G = (+)Bacillus cereus): 40%
- diameter of clear zone inhibition (Aspergillus niger; H = Aspergillus niger, 20 μL of 100 μM per disc, control 6 mm): 25 mm
- inhibition% (Aspergillus niger; H = Aspergillus niger): 76%
- diameter of clear zone inhibition (Candida albicans; I = Candida albicans, 20 μL of 100 μM per disc, control 6 mm): 12 mm
- inhibition% (Candida albicans; I = Candida albicans): 50%
- diameter of clear zone inhibition (Mucor indicus; J = Mucor indicus, 20 μL of 100 μM per disc, control 6 mm): 17 mm
- inhibition% (Mucor indicus; J = Mucor indicus): 65%
- IC50 A549 (human lung cancer (A549)): 31.74 µg/mL (≈ 101 µM)
- IC50 HepG2 (liver cancer (HepG2)): 27.48 µg/mL (≈ 87.7 µM)
- IC50 MCF-7 (breast (MCF-7)): 26.67 µg/mL (≈ 85.2 µM)
- IC50 NHDF [12]: 66.72 µg/mL (≈ 213 µM)

Compound: NCC[C@H](O)C(=O)N[C@@H]1C[C@H](N)[C@@H](O[C@H]2O[C@H](CN)[C@@H](O)[C@H](O)[C@H]2O)[C@H](O)[C@H]1O[C@H]1O[C@H](CO)[C@@H](O)[C@H](N)[C@H]1O [Amikacin, amikacin]
- inhibition% (Escherichia coli; A = (−) Escherichia coli): 73%
- zone of inhibition at 100 µM (Escherichia coli; Escherichia coli, read-out: diameter of clear zone inhibition): 22 mm
- inhibition% [10, 13]: 73%
- zone of inhibition at 100 µM ([10]; Salmonella, TYPHI, read-out: diameter of clear zone inhibition): 22 mm
- inhibition% [11, 14]: 75%
- zone of inhibition at 100 µM ([11]; Chromobacterium violaceum, read-out: diameter of clear zone inhibition): 24 mm
- inhibition% (Pseudomonas aeruginosa; D = (−)Pseudomonas aeruginosa): 70%
- zone of inhibition at 100 µM (Pseudomonas aeruginosa; Pseudomonas aeruginosa, read-out: diameter of clear zone inhibition): 20 mm
- inhibition% (Shigella flexneri; E = (−)Shigella flexneri): 70%
- zone of inhibition at 100 µM (Shigella flexneri; Shigella flexneri, read-out: diameter of clear zone inhibition): 20 mm
- inhibition% (Staphylococcus aureus; F = (+)Staphylococcus aureus): 70%
- zone of inhibition at 100 µM (Staphylococcus aureus; Staphylococcus aureus, read-out: diameter of clear zone inhibition): 20 mm
- zone of inhibition at 100 µM (Bacillus cereus; Bacillus cereus, read-out: diameter of clear zone inhibition): 20 mm
- inhibition% (Bacillus cereus; G = (+)Bacillus cereus): 70%
